Entries after “also recorded” stand apart in the source; their conditions may differ.
Legend:
[1] = tested on: insulin-stimulated glucose transport; settings: cited from earlier work
[2] = Plasma pharmacokinetics of UCN-01 in patients; type: in vivo, human
Procedure, shortened: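 Heparinized blood drawn in cycle 1 before dosing, 12, 24, 48 and 72 h after infusion start, and 12, 24 and 48 h after infusion end. Cycle 2 sampled pre-dose, at 36 h and 24 h post-end. Plasma spun 1200 x g, 5 min, 4°C, stored -80°C; assayed by HPLC-UV. Noncompartmental analysis: Cmax by inspection; λz from ≥3 terminal points; t1/2 = 0.693/λz; linear-trapezoidal AUC extrapolated by Ct/λz; CL = dose/AUC.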

[3] = tested on: patients with advanced malignancies; test: Phase I safety and toxicity, DLT and MTD of UCN-01 with prednisone; type: in vivo, human
Procedure, shortened: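 Open-label single-arm escalation with 3-6 patients per level. Test compound by continuous IV infusion, 72 h (days 3-5) in cycle 1, then 36 h from day 3; levels 17, 24, 34 mg/m2/24 h. Oral glucocorticoid 60 mg/m2/day, days 1-5; 28-day cycles. Graded by NCI CTC v2.0. DLT: grade 3-4 non-hematologic (separate hyperglycemia rules), grade 4 granulocytopenia or thrombocytopenia. MTD: ≤1 of 6 with DLT.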

[4] = tested on: patients with advanced malignancies; test: Tumor response by RECIST in the phase I trial of UCN-01 with prednisone; type: in vivo, human; settings: 15 patients
Procedure, shortened: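 Tumor response assessed radiographically every two cycles by RECIST. Patients received continuous IV test compound (72 h in cycle 1, 36 h thereafter) plus oral glucocorticoid 60 mg/m2/day on days 1-5, in 28-day cycles.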

[5] = biological target: protein kinase C; settings: cited from earlier work
[6] = tested on: patients with refractory neoplasms; settings: cited from earlier work
[7] = 15 patients, 55 courses, with prednisone
[8] = drug-related adverse events, 15 patients, all dose levels

Q: Which “effect on insulin-stimulated glucose transport” value [1] does the source give for `CN[C@@H]1C[C@H]2O[C@@](C)([C@@H]1OC)n1c3ccccc3c3c4c(c5c6ccccc6n2c5c31)C(=O)NC4` [Staurosporine] here?
A: inhibit insulin-stimulated glucose transport

Q: Which results are given for `CN[C@@H]1C[C@H]2O[C@@](C)([C@@H]1OC)n1c3ccccc3c3c4c(c5c6ccccc6n2c5c31)C(=O)N[C@@H]4O` [UCN-01, 7-hydroxy staurosporine]?
A: Clearance Mean ([2]; cycle 1, 72-h IV infusion, UCN-01 17 mg/m^2/24 h, with prednisone): 5.4 mL/h/m^2; Clearance Mean ([2]; cycle 1, 72-h IV infusion, UCN-01 24 mg/m^2/24 h, with prednisone): 3.1 mL/h/m^2; Clearance Mean ([2]; cycle 1, 72-h IV infusion, UCN-01 34 mg/m^2/24 h, with prednisone): 4.2 mL/h/m^2; half-life ([2]; human, plasma, intravenous, half-life, at the MTD, with prednisone): ~18.8 days; Cmax ([2]; human, plasma, intravenous, mean Cmax, at the MTD, with prednisone): ~12000 ng/mL; AUC(0-inf) ([2]; human, plasma, iv, AUCinf Mean, cycle 1, 72-h IV infusion, UCN-01 17 mg/m^2/24 h, with prednisone): 3130 µg·h/mL; Cmax ([2]; human, plasma, iv, Cmax Mean, cycle 1, 72-h IV infusion, UCN-01 17 mg/m^2/24 h, with prednisone): 10000 ng/mL; clearance ([2]; range over all dose levels (17, 24 and 34 mg/m^2/24 h x 72 h)): 2.13−5.47 mL/h/m^2; cumulative toxicities [3, 7]: no cumulative toxicities; grade 4 adverse events [3, 7]: no grade 4 adverse events; patients developing some grade of hyperglycemia ([3]; 15 patients, with prednisone): All patients; MTD and recommended phase II dose, cycle 2 and beyond ([3]; CIV over 36 h, with prednisone 60 mg/m^2/day for 5 days every cycle): 36 mg/m^2/cycle; reduction in the maximum dose of UCN-01 that could be safely administered ([3]; combination with prednisone versus single agent on the same schedule): 44%; DLTs ([3]; dose level 2 (72 mg/m^2 total dose over 72 h for cycle 1 followed by 36 mg/m^2/cycle), six patients): without any DLTs; grade 3 hyperglycemia, patients ([3]; dose level 3 (102 mg/m^2 total dose over 72 h for cycle 1 followed by 51 mg/m^2/cycle)): three; DLT: grade 3 hypophosphatemia during cycle 1, patients ([3]; dose level 3 (102 mg/m^2 total dose over 72 h for cycle 1 followed by 51 mg/m^2/cycle), six patients): Two of the six patients; Anemia grade 2, No. of patients [3, 8]: 2 (1); Headache grade 2, No. of patients [3, 8]: 2 (1); Hyperglycemia grade 2, No. of patients [3, 8]: 2 (9); Hypoalbuminemia grade 2, No. of patients [3, 8]: 2 (2); Hyponatremia grade 3, No. of patients [3, 8]: 3 (1); Hypophosphatemia grade 2, No. of patients [3, 8]: 2 (6); Hypophosphatemia grade 3, No. of patients [3, 8]: 3 (4); Leucopenia grade 2, No. of patients [3, 8]: 2 (1); Leucopenia grade 3, No. of patients [3, 8]: 3 (1); Neutropenia grade 2, No. of patients [3, 8]: 2 (1); Rash/desquamation grade 2, No. of patients [3, 8]: 2 (1); Visual (photophobia) grade 2, No. of patients [3, 8]: 2 (1); MTD and recommended phase II dose, cycle 1 ([3]; total dose CIV over 72 h, with prednisone 60 mg/m^2/day for 5 days every cycle): 72 mg/m^2; GI toxicity ([3]; with prednisone): did not observe any significant GI toxicity; pulmonary toxicity ([3]; with prednisone): did not observe any pulmonary toxicity; patients with stable disease for longer than two cycles [4]: five; response as defined by RECIST criteria [4]: No objective responses; also recorded: None of the 15 patients had a response; IC50 [5]: 4 to 30 nM; toxicity at the dose level above the single-agent MTD ([6]; 159 mg/m^2 over 72 h): grade 4 hyperglycemia and vomiting; MTD, single agent, cycle 1 ([6]; over 72h, same schedule): 127.5 mg/m^2; duration of prolonged disease stabilization ([6]; patient with alk-positive anaplastic large-cell lymphoma): > 2.5 years; partial response ([6]; patient with melanoma): One partial response; "free" UCN-01 levels at the end of infusion ([6]; supernatant of ultracentrifuged plasma, 24 mg/m^2/day for 3 days): 200 to 600 nmol/L; MTD, single agent, subsequent cycles ([6]; total dose administered over 36 h): 63 mg/m^2

— publication PMC2854012 (Cancer chemotherapy and pharmacology, 2009)
